In ChEMBL document CHEMBL3414531, “Design, synthesis and biological evaluation of quinazoline derivatives as anti-trypanosomatid and anti-plasmodial agents” (Eur J Med Chem, 2015):
Active and inactive are the calls of the source. The rule behind the calls is not given here.

What was measured:
[1] = system: Trypanosoma cruzi; assay: Antimicrobial activity against bloodstream trypomastigote stage of Trypanosoma cruzi INC-5 after 24 hrs by Brener method; type: functional; details: INC-5, 24 h
[2] = Antioxidant activity assessed as inhibition of ABTS free radical scavenging activity after 10 mins by spectrophotometry relative to control; type: physicochemical
Summary of the method: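 ABTS (7 mM) and potassium persulfate (2.45 mM), final concentrations in water, mixed and kept in the dark at room temperature for 16 h to form ABTS radical cation. Diluted in water to A734 of 1.00. Compounds or Trolox standards added (final 0–20). Absorbance read 10 min after mixing. IC50 is 50% radical scavenging, relative uncertainty under five percent.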

[3] = system: Trypanosoma cruzi; assay: Antimicrobial activity against bloodstream trypomastigote stage of Trypanosoma cruzi NINOA after 24 hrs by Brener method; type: functional
[4] = system: Leishmania mexicana; assay: Antimicrobial activity against Leishmania mexicana MHOM/BZ/61/M379 after 24 hrs by haemocytometry; type: functional; details: MHOM/BZ/61/M379, 24 h
[5] = system: Plasmodium berghei; assay: Antiplasmodial activity against Plasmodium berghei infected in CD1 mouse assessed as survival time at 50 mg/kg, po administered for 4 days measured on day 4 relative to vehicle-treated control; type: functional
Summary of the method: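 P. berghei ANKA was passaged by ip injection of 0.2 mL saline-diluted blood from donor mice at about 30% parasitaemia until the infection was stable. In a 4-day suppression test, mice received 50 mg/kg orally every 24 h on days 0–4 post-inoculation (n = 5, in duplicate), with 0.2 mL Arabic gum orally as control. Survival time was recorded against untreated mice, and mice without parasitaemia on day 30 counted as cured.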

[6] = Cytotoxicity against African green monkey Vero cells after 24 hrs by MTT assay; type: cell-based; details: chlorocebus sabaeus
Summary of the method: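 Confluent Vero cells were trypsinized and resuspended in MEM with 10% FBS, seeded in 96-well plates and held 24 h at 37 °C, 5% CO2. Compounds at various concentrations were added (DMSO control) for 24 h. MTT was added for 2 h, then SDS-HCl overnight at 24 °C. A540 was read and viability taken relative to control cells. Triplicate; CC50 derived.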

[7] = system: Plasmodium berghei; assay: Antiplasmodial activity against Plasmodium berghei infected in CD1 mouse assessed as reduction in parasitemia at 50 mg/kg, po administered for 4 days measured on day 4 relative to vehicle-treated control; type: functional; set-up: scale not given: the % may be the effect or the level left
Summary of the method: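 P. berghei ANKA was passaged ip (0.2 mL saline-diluted blood) through groups of female CD1 mice until infection stabilized. Four-day suppression test: oral 50 mg/kg every 24 h on days 0–4 post-inoculation (n = 5, in duplicate). Vehicle control was 0.2 mL gum arabic orally. Parasitemia was read from tail blood on day 4 and inhibition calculated against the control group. Survival time was also recorded.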

[8] = system: Leishmania mexicana; details: MHOM/BZ/61/M379
[9] = system: Leishmania mexicana; assay: Inhibition of DHFR in promastigote stage of Leishmania mexicana at 3 to 8 uM after 24 hrs in presence of folinic acid/folic acid/ferulic acid
Summary of the method: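 L. mexicana MHOM/BZ/61/M379 promastigotes, 10^6 in log phase, were incubated with folinic acid, folic acid or ferulic acid at 20, 40, 60, 80 or 100. Cells were washed, resuspended in PBS and held 1 h at room temperature, then pelleted and resuspended in culture medium in 24-well plates. Compound was added and plates incubated 24 h. Percentage of living parasites was determined.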

Row | Molecule | LC50 [1] | IC50 [2] | LC50 [3] | LC50 [4] | Survival [5] | CC50 at 24 h [6] | Activity [7] | LC50 [8] | inhibition [9]
1 | Nc1nc(N)c2cc(N(Cc3ccc(OC(F)(F)F)cc3)Cc3ccc(OC(F)(F)F)cc3)ccc2n1 | 29.2 µM | 33.9 µM | 35 µM | 4.93 µM | 14 days | > 200 µM | 21% | – | –
2 | MEGLUMINE ANTIMONATE | – | – | – | – | – | – | – | 183 µM | –
3 | COc1ccc(CN(Cc2ccc(OC)cc2)c2ccc3nc(N)nc(N)c3c2)cc1 | 46.5 µM | 114 µM | 62.6 µM | 23.1 µM | 7 days | > 200 µM | 0% | – | –
4 | O=C1O[C@H]([C@@H](O)CO)C(O)=C1O [ASCORBIC ACID] | – | 11.2 µM | – | – | – | – | – | – | –
5 | CCN(CC)CCCC(C)Nc1ccnc2cc(Cl)ccc12 (stereo not drawn) [CHLOROQUINE] | – | – | – | – | >23 days | – | 100% | – | –
6 | COc1ccc(CNc2ccc3nc(N)nc(N)c3c2)cc1 | 155 µM | 5.72 µM | 32.7 µM | 14.6 µM | 18 days | 147 µM | 98.5% | – | –
7 | Cc1c(C)c2c(c(C)c1O)CCC(C)(C(=O)O)O2 (stereo not drawn) [TROLOX] | – | 10.9 µM | – | – | – | – | – | – | –
8 | Nc1nc(N)c2cc(NCc3ccc(OC(F)(F)F)cc3)ccc2n1 | 46.1 µM | 4.75 µM | 20.6 µM | 8.08 µM | 17 days | 182 µM | 99.9% | – | Active
9 | CCc1nc(N)nc(N)c1-c1ccc(Cl)cc1 [PYRIMETHAMINE] | – | – | – | – | >23 days | 122 µM | 100% | – | –
10 | Nc1ccc2nc(N)nc(N)c2c1 [QUINAZOLINE-2,4,6-TRIAMINE] | – | 6.78 µM | – | – | – | – | – | – | –
11 | CCN(Cc1ccc(OC(F)(F)F)cc1)c1ccc2nc(N)nc(N)c2c1 | 43.8 µM | 7.36 µM | 6.28 µM | 3.06 µM | >23 days | > 200 µM | 100% | – | Active
12 | Nc1nc(N)c2cc(NCc3ccc4c(c3)OCCO4)ccc2n1 | 72.5 µM | 6.29 µM | 66.5 µM | 22.4 µM | 11 days | > 200 µM | 44.2% | – | –
13 | CN(C)CCCOc1ccc(CNc2ccc3nc(N)nc(N)c3c2)cc1 | 184 µM | 6.38 µM | 288 µM | 65.4 µM | 12 days | > 200 µM | 53.2% | – | –
14 | COc1ccc(CN(Cc2ccc(OC(F)(F)F)cc2)c2ccc3nc(N)nc(N)c3c2)cc1 | 40.7 µM | 24.5 µM | 17.8 µM | 8 µM | 21 days | > 200 µM | 95.2% | – | –
15 | CC1CS(=O)(=O)CCN1/N=C/c1ccc([N+](=O)[O-])o1 (stereo not drawn) [NIFURTIMOX] | – | – | – | – | – | 163 µM | – | – | –
16 | VITAMIN E | – | 14.8 µM | – | – | – | – | – | – | –
17 | O=C(Cn1ccnc1[N+](=O)[O-])NCc1ccccc1 [BENZNIDAZOLE] | 690 µM | – | 780 µM | – | – | – | – | – | –
18 | COc1ccc(CNc2ccc3nc(NC(C)=O)nc(NC(C)=O)c3c2)cc1 | 509 µM | 7.04 µM | 197 µM | 250 µM | 6 days | 156 µM | 89.3% | – | –
